Assay outcomes deposited in PubChem BioAssay by The Scripps Research Institute Molecular Screening Center.
GPR7 antag: antagonists of human GPR7 (neuropeptides B/W receptor 1); P48145; GPR7-expressing cells, fluorescence antagonist assay; inhibition, % at 4.4 µM; hit rate 1.1% among 290,000; in the data active = inhibition above about 16%, passing the limit was not always enough;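 note: cells stimulated with the agonist NPW; 0% = agonist with vehicle and 100% = vehicle without agonist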
Target sequence (P48145 whole entry, looked up): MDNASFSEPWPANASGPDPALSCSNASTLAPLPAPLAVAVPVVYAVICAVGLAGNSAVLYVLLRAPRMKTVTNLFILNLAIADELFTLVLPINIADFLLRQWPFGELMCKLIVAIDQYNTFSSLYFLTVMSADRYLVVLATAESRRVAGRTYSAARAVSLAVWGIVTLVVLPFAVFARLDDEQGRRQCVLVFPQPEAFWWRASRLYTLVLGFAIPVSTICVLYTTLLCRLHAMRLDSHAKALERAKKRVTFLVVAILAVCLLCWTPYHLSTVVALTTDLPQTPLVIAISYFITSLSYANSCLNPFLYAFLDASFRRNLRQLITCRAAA
OX1R antag-1: blocks the human orexin 1 receptor; O43613; CHO/OX1R cells, Fluo-8 calcium fluorescence, orexin A; inhibition, % at 5 µM; hit rate 0.43% among 330,000;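 active = inhibition above its plate's threshold, mean inhibition of all tested compounds on the plate plus 3 SD, cut at about 37% in these data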;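 note: 0% = orexin A challenge wells and 100% = SB-334867-A antagonist wells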
CHO parental Ca: signal in parental CHO cells, OX1R antagonist counter-screen. parental CHO-K1, ATP-induced calcium, Fluo-8 fluorescence. inhibition, % at 5.6 µM. hit rate 0.63% among 330,000. AID 463079;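 active = inhibition above that plate's mean sample inhibition plus 3 SD, cut at about 26% in these data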;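 note: 0% = ATP-challenged DMSO wells and 100% = DMSO wells without ATP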
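Test system: untransfected parental CHO cell line; also added: ATP stimulus; dosing: 5.6 µM, single dose; signal: calcium-sensitive Fluo-8 fluorescence; measure: percent inhibition of ATP-evoked calcium rise, normalized to controls; benchmarks: low control ATP plus DMSO, high control DMSO only; replication: one well per compound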
TAAR1 ag: human TAAR1 agonism; activation, % at 3 µM; hit rate 0.99% among 360,000; CHO RD-HGA16 TAAR1, Fluo-8 calcium fluorescence; vehicle wells 0%, saturating PEA agonist 100%; Q96RJ0;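 active = activation above the mean activation of all test compounds in the run plus 3 SD, cut at about 38% in these data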
Target sequence (Q96RJ0 whole entry, looked up): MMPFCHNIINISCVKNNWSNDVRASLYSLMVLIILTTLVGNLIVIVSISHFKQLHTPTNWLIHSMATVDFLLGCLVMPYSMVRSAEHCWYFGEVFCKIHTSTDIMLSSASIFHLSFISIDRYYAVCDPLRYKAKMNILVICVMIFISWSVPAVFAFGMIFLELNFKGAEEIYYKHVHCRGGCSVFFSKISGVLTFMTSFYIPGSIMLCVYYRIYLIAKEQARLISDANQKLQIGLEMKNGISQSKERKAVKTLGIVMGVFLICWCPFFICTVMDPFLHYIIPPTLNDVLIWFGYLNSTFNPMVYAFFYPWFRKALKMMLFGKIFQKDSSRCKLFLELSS
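Assay system – CHO-derived RD-HGA16 cells with stable Gα16 and human TAAR1 · Compound dosing – one-point dosing at 3 µM (nominal) · Incubation – 17-24 h seeding, 75 min 37 °C dye, 30 min RT · Measured by – kinetic Fluo-8 calcium fluorescence · Control set – DMSO vehicle as 0%, PEA at EC100 as 100% · Repeats – single well for each compound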
TAAR1 antag: human TAAR1 antagonism | inhibition, % at 3 µM | hit rate 1.5% among 360,000 | Q96RJ0 | CHO RD-HGA16 TAAR1, Fluo-8 calcium fluorescence, antagonist;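 active = inhibition above a per-plate cutoff, the mean inhibition of test compounds on that plate plus 3 SD, cut at about 49% in these data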;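 note: 0% = DMSO plus EC80 beta-PEA response and 100% = DMSO alone without agonist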
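Material: CHO RD-HGA16 cells bearing hTAAR1; compound dosing: one-point dosing, 3 µM nominal final; schedule: dye loading 75 min at 37 °C, then 30 min room temperature; measured by: calcium fluorescence with Fluo-8; control set: vehicle and agonist controls; replication: n of 1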
OX1R antag-2: blocks the human orexin 1 receptor; O43613; OX1R-expressing cells, FRET antagonist read-out; inhibition, % at 6.6 µM; hit rate 1.8% among 330,000; AID 485270; in the data active = inhibition mostly above about 38%, no sharp cut-off; inactive = mostly below about 40%;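 note: 0% = agonist challenge alone and 100% = reference antagonist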
OX1R HTRF conf: OX1R (human) antagonism, HTRF confirmed | shares compounds with OX1R antag-2 | OX1R-expressing cells, HTRF antagonist assay | AID 492964 | hit rate 49% among 1,800 | inhibition, % at 6.6 µM; in the data active = inhibition above about 55%;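 note: CHO cells expressing OX1R stimulated with orexin A at about EC80; 0% = agonist challenge alone and 100% = reference antagonist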
CHO-K1 HTRF: signal in parental CHO-K1 cells, OX1R antagonist counter-screen; hit rate 48% among 1,800; HTRF counterscreen; AID 493232; inhibition, % at 6.6 µM; shares compounds with OX1R antag-2; in the data active = inhibition above about 17%;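 note: 0% = agonist challenge with vehicle and 100% = vehicle alone without agonist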
nonsel antag count: counter-screen for TAAR1 antagonists: nonselective antagonists; counterscreen cell line, calcium fluorescence, antagonist mode; inhibition, % at 3 µM; shares compounds with TAAR1 antag; hit rate 77% among 2,400; in the data active = inhibition above about 22%;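 note: CHO-Ga16 host cells stimulated with ATP at an EC80 level; 0% = agonist EC80 plus vehicle and 100% = vehicle without agonist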
TAAR1 ant conf: human TAAR1 antagonism, confirmed; TAAR1-expressing cells, fluorescence antagonist read-out; inhibition, % at 3 µM; hit rate 40% among 2,400; AID 651785; shares compounds with TAAR1 antag; in the data active = inhibition above about 49%;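 note: CHO-Ga16 host cells challenged with agonist PEA near its EC80; 0% = agonist at EC80 plus vehicle and 100% = vehicle with no agonist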
Ga16 ag counter-1: counter-screen for TAAR1 antagonists: nonselective Ga16 agonists; shares compounds with TAAR1 antag; Ga16-expressing cells, calcium fluorescence, agonist counterscreen; activation, % at 3 µM; hit rate 18% among 2,400; AID 651953; in the data active = activation above about 12%;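 note: 0% = vehicle wells and 100% = saturating stimulus response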
TAAR1 ag counter: activates human TAAR1 in antagonist counter-screen; activation, % at 3 µM; hTAAR1 cell line, fluorescence activation, agonist mode; hit rate 2% among 2,400; shares compounds with TAAR1 antag; in the data active = activation above about 37%;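 note: CHO cells stably expressing TAAR1 with calcium dye readout; 0% = DMSO vehicle and 100% = full agonist response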
TAAR1 ag conf: human TAAR1 agonism, confirmed | hit rate 82% among 2,400 | shares compounds with TAAR1 ag | AID 651783 | CHO RD-HGA16 TAAR1, Fluo-8 calcium fluorescence; scaled: DMSO 0%, maximal phenethylamine 100% | activation, % at 3 µM;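 active = activation above a cutoff set at the run's mean compound activation plus 3 SD, cut at about 39% in these data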
Ga16 ag counter-2: counter-screen for TAAR1 agonists: nonselective agonists in parental cells; shares compounds with TAAR1 ag; CHO-Ga16 parental, Fluo-8 calcium fluorescence; normalized to maximal ATP response, DMSO zero; activation, % at 3 µM; hit rate 50% among 2,400;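 active = activation above the run cutoff, the mean activation over all tested wells plus 3 SD, cut at about 12% in these data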;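 note: 0% = DMSO wells and 100% = maximal ATP response on the peak over basal ratio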
TAAR1 desensitize: TAAR1 response desensitization, agonist counter-screen. CHO RD-HGA16 hTAAR1, Fluo-8 calcium, beta-PEA response inhibition. hit rate 46% among 2,400. shares compounds with TAAR1 ag. inhibition, % at 3 µM;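 active = inhibition above the run cutoff, the mean inhibition of all test compounds plus 3 SD, cut at about 49% in these data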;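 note: beta-PEA stimulus applied at its EC80; loss of beta-PEA calcium signal after compound pretreatment read as receptor desensitization; 0% = DMSO with beta-PEA at EC80 and 100% = DMSO alone without agonist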
Ga16 nonsel ant: nonselective Ga16 antagonist in TAAR1 agonist counter-screen; shares compounds with TAAR1 ag; CHO-Ga16 ATP-induced calcium, Fluo-8 fluorescence; inhibition, % at 3 µM; hit rate 39% among 2,400; AID 651952;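 active = inhibition above the plate's mean compound inhibition plus 3 SD, computed per plate, cut at about 22% in these data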;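 note: 0% = EC80 ATP with DMSO and 100% = DMSO wells without ATP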
An asterisk follows results filed as active; / = no result given. Only some compounds are listed: those with a hit (about 4.6% of all), similar ones and a draw of the others.

SMILES	GPR7 antag	OX1R antag-1	CHO parental Ca	TAAR1 ag	TAAR1 antag	OX1R antag-2	OX1R HTRF conf	CHO-K1 HTRF	nonsel antag count	TAAR1 ant conf	Ga16 ag counter-1	TAAR1 ag counter	others
O=C(CCCN1C(=O)/C(=C/c2cccs2)SC1=S)Nc1cccc(C(=O)O)c1	-7	7	-10	11	2	33	/	/	/	/	/	/
Cc1ccc2nc3c(cc(C(=O)NCc4ccco4)c(=N)n3C3CCCC3)c(=O)n2c1	-13	-28	-10	-2	-17	30	/	/	/	/	/	/
O=C(Nc1ccc(S(=O)(=O)N2CCCC2)cc1)c1ccc(CN2CCOCC2)cc1	16	-27	-9	24	11	12	/	/	/	/	/	/
COc1ccc(-c2oc3ccc(N4CCOCC4)cc3c2C#CCO)cc1	/	13	-11	7	58*	81*	39	7	23*	44	5	10
O=S(=O)(c1ccccc1)N1CCN(c2nc(-c3cccnc3)nc3ccccc23)CC1	/	/	/	13	69*	/	/	/	26*	48	10	12
CC(C)(C)OC(=O)N1CCC(NC(=O)c2nc[nH]c2C(=O)NCC(=O)OCc2ccccc2)CC1	8	-1	-4	25	70*	12	/	/	31*	59*	11	14
COc1ccc(Cl)cc1NC(=O)COC(=O)/C=C/c1c(C)nn(C2CCS(=O)(=O)C2)c1Cl (stereo not drawn)	-14	32	44*	16	53*	56	/	/	42*	41	13*	13
COc1cccc2sc3ccc(C#Cc4ccc(N)cc4)cc3c(=O)c12	-11	-16	-14	7	41	30	/	/	/	/	/	/
CCC(=O)N1CCN(c2ccc(NC(=O)c3cc4ccccc4o3)cc2Cl)CC1	-15	11	18	25	73*	81*	34	7	49*	66*	13*	12
O=C(NCCc1ccc(Cl)cc1)c1ccc2c(=O)[nH]c3c(C(=O)NCC4CCCO4)sc(=S)n3c2c1 (stereo not drawn)	/	/	/	-1	1	/	/	/	/	/	/	/
COC(=O)Nc1sc2c(c1C(=O)NCc1ccco1)CCCC2	-4	-20	-11	-3	107*	10	/	/	6	-8	4	5
COc1ccccc1N(CC(=O)NCCSc1ccccc1)S(=O)(=O)c1ccccc1	-6	22	-23	7	76*	81*	60*	3	30*	44	6	9
O=C(Nc1ccc(NC(=O)c2cc3ccccc3o2)cc1)c1ccc2c(c1)OCCO2	-8	-20	17	4	-13	14	/	/	/	/	/	/
O=C(Nc1nccs1)[C@@H]1CCCN1S(=O)(=O)c1ccc(Cl)cc1	/	15	-12	2	-17	32	/	/	/	/	/	/
O=C(NNC(=O)c1cc(-c2ccccc2)nc2ccccc12)Nc1cccc(Cl)c1	8	-14	-6	10	80*	90*	14	5	39*	57*	8	6
CCCCc1c(-c2ccccc2OC)ncn1Cc1cccc(F)c1F	/	/	/	3	14	/	/	/	/	/	/	/
Cc1nn(C(=O)CCC(=O)NCCc2ccccc2)c2ccccc12	-6	-12	-1	/	/	12	/	/	/	/	/	/	Ga16 ag counter-2=5;Ga16 nonsel ant=8
COc1cc(/C=N/NC(=O)c2cc(-c3cccc(OC(C)C)c3)nc3ccccc23)ccc1O	/	-36	-49	1	54*	12	/	/	16	48	4	11
C[C@@H]1ON(C)[C@H]2C[C@H]3c4[nH]c5cccc(-c6cccc(F)c6)c5c4CCN3C(=O)[C@@H]12	/	/	/	13	36	/	/	/	/	/	/	/
O=C(Nc1ccccc1Br)c1cc[n+]([O-])cc1	-9	-19	-4	3	-1	20	/	/	/	/	/	/
CCOc1ccc(/C=C2\SC(=S)N(NS(=O)(=O)c3ccccc3)C2=O)cc1OC	-2	-6	2	5	75*	78*	43	24*	23*	53*	4	2
O=S(=O)(c1ccccc1Br)N(CC(O)COCc1ccccc1)C1CC1 (stereo not drawn)	/	1	-31	-1	-17	20	/	/	/	/	/	/
CC(C)=N/N=C(\N)SCc1ccccc1	-5	-18	-27	/	/	9	/	/	/	/	/	/	Ga16 ag counter-2=2;Ga16 nonsel ant=2
COc1ccc(-c2c(C#Cc3ccsc3)c3cc(-c4ccc(C(N)=O)cc4)ccc3n2C)cc1	/	-20	-10	5	102*	9	/	/	12	90*	0	0
CCOC(=O)c1c(C)[nH]c(C(=O)OCC(=O)Nc2sccc2C(N)=O)c1C	/	17	22	19	72*	99*	64*	12	39*	53*	17*	17
C=CCN1C(=O)c2ccc(C(=O)N(C)CC(=O)Nc3c(C)cccc3C)cc2C1=O	/	-19	-7	1	-8	25	/	/	/	/	/	/
O=C1CCN2C=Nc3cccc4ccc1c2c34	2	22	27	109*	32	92*	42	19*	/	/	/	/	TAAR1 ag conf=31;Ga16 ag counter-2=36*;TAAR1 desensitize=25;Ga16 nonsel ant=20
O=C(CSc1n[nH]c(-c2ccccc2)n1)NC(=O)NCc1ccco1	-2	-13	-10	/	/	82*	47	4	/	/	/	/	Ga16 ag counter-2=1;Ga16 nonsel ant=-4
